ChEMBL document CHEMBL5579791, “Azetidine ring, salicylic acid, and salicylic acid bioisosteres as determinants of the binding characteristics of novel potent compounds to Stat3” (Bioorg Med Chem Lett, 2024)
pIC50: −log10 of the molar value. Active and inactive are the calls of the source. The rule behind the calls is not given here. Where a SMILES comes first, the peptide text is derived from it. [ ]: non-standard residue; d: D form. pY = N[C@@H](Cc1ccc(OP(=O)(O)O)cc1)C(=O)O

Experiments:
[1] = target: T1, Signal transducer and activator of transcription 3 (Homo sapiens, UniProt P40763); test: (§1) Displacement of 5-carboxyfluorescein GpYLPQTV-NH2 probe from C-terminal 6His-tagged recombinant human STAT3 (127 to 711 residues) SH2 domain extracted from Escherichia coli BL21 (DE3) assessed as inhibition of dimerization preincubated for 60 mins followed by probe addition and measured after 30 mins by fluorescence polarization assay
T1 sequence (P40763 whole entry, the tested form may be a part): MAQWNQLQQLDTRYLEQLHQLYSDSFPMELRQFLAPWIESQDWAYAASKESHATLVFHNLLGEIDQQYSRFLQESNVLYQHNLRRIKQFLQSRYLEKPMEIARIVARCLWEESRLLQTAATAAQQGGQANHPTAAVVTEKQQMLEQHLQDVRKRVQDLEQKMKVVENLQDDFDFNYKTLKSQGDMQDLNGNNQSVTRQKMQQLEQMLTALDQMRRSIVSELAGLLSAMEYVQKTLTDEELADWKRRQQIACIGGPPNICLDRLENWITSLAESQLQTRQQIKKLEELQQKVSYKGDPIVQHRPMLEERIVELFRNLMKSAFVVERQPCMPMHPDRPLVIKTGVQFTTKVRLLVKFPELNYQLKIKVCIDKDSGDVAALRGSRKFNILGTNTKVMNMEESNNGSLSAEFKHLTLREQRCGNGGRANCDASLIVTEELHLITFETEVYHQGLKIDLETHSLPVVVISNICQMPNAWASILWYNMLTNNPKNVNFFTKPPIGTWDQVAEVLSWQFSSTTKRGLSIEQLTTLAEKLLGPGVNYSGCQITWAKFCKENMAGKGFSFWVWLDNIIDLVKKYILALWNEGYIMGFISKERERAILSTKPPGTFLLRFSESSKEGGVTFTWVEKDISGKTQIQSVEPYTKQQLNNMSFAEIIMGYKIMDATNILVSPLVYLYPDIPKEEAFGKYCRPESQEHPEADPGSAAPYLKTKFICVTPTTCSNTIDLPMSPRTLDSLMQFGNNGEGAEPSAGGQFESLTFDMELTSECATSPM

[2] = target: T1, Signal transducer and activator of transcription 3; test: as §1, with “30” for “60”
[3] = target: T1, Signal transducer and activator of transcription 3; test: as §1, with “10” for “60”
[4] = target: T1, Signal transducer and activator of transcription 3; test: Inhibition of C-terminal 6His-tagged recombinant human STAT3 (127 to 711 residues) DNA-binding activity transfected in v-Src transformed mouse NIH3T3 cell nuclear extract preincubated for 10 mins followed by addition of radiolabeled hSIE and measured after 30 mins by EMSA analysis; type: subcellular, Nucleus
[5] = system: PANC-1; test: Inhibition of STAT3/Src protein-protein interaction in human PANC-1 cells at 3 uM incubated for 8 hrs by immunoblotting analysis; type: cell-based
Summary of the method: (§2)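 Panc-1 pancreatic cancer cells treated 8 h; whole-cell lysates prepared, EGFR, gp130, Src or JAK2 immunoprecipitated and immunoblotted for Stat3; control cells given 0.1% DMSO; 2 independent determinations.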

[6] = target: Signal transducer and activator of transcription 3 (Homo sapiens, UniProt P40763, C542S); test: (§3) Inhibition of recombinant wild type tyrosine phosphorylated C-terminal 6His tagged human STAT3 C542S mutant (127 to 711 residues) DNA-binding activity transfected in v-Src transformed mouse NIH3T3 cell nuclear extract preincubated for 30 mins followed by addition of radiolabeled hSIE and measured after 30 mins by EMSA analysis; type: subcellular, Nucleus
Signal transducer and activator of transcription 3 (Homo sapiens, UniProt P40763, C542S), sequence (P40763 2-770 C542S limits assumed): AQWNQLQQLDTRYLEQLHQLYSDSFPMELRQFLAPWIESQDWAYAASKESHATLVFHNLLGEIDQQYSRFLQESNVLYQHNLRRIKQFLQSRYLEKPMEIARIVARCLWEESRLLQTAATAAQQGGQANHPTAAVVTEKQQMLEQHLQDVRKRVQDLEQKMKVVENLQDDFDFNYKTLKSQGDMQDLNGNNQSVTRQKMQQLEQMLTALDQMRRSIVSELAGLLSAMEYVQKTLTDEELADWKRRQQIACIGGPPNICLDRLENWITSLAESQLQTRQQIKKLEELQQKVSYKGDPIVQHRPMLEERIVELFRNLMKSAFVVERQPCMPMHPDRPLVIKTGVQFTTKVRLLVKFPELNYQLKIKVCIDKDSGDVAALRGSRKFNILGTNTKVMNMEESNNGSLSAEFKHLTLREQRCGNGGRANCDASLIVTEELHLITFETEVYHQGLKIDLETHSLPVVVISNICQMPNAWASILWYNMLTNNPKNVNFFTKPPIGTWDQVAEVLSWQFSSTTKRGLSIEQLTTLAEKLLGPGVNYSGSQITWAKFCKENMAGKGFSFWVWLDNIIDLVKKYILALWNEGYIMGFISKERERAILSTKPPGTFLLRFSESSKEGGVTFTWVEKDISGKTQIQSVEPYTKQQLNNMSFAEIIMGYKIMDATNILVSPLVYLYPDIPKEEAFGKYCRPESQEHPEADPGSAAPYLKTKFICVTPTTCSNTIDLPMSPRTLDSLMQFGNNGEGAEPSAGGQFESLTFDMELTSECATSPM

[7] = system: PANC-1; test: Inhibition of STAT3/gp130 protein-protein interaction in human PANC-1 cells at 3 uM incubated for 8 hrs by immunoblotting analysis; type: cell-based; summary of the method: as §2
[8] = system: PANC-1; test: Inhibition of STAT3/EGFR protein-protein interaction in human PANC-1 cells at 3 uM incubated for 8 hrs by immunoblotting analysis; type: cell-based; summary of the method: as §2
[9] = target: T1, Signal transducer and activator of transcription 3; test: as §3, with “STAT3” for “STAT3 C542S mutant”; type: subcellular, Nucleus
[10] = target: Signal transducer and activator of transcription 3 (Homo sapiens, UniProt P40763, C328A); test: as §3, with “C328A” for “C542S”; type: subcellular, Nucleus
Signal transducer and activator of transcription 3 (Homo sapiens, UniProt P40763, C328A), sequence (P40763 2-770 C328A limits assumed): as the sequence (P40763 2-770 C542S limits assumed) above, with C327A, S541C counted along it

[11] = target: JAK2-STAT3 (Homo sapiens) (UniProt O60674+P40763); test: Inhibition of STAT3/JAK2 protein-protein interaction in human PANC-1 cells at 3 uM incubated for 8 hrs by immunoblotting analysis; type: cell-based
[12] = target: T1, Signal transducer and activator of transcription 3; test: Inhibition of C-terminal 6His-tagged recombinant human STAT3 (127 to 711 residues) DNA-binding activity transfected in v-Src transformed mouse NIH3T3 cell nuclear extract preincubated for 60 mins followed by addition of radiolabeled hSIE and measured after 30 mins by EMSA analysis; type: subcellular, Nucleus

| SMILES | pIC50 [1] | pIC50 [2] | pIC50 [3] | pIC50 [4] | inhibition [5] | pIC50 [6] | inhibition [7] | inhibition [8] | pIC50 [9] | pIC50 [10] | inhibition [11] | pIC50 [12] |
| --- | --- | --- | --- | --- | --- | --- | --- | --- | --- | --- | --- | --- |
| Cc1ccc(S(=O)(=O)N2CC[C@@H]2C(=O)N(Cc2ccc(C3CCCCC3)cn2)c2ccc(C(=O)O)c(O)c2)cc1 | 4.08 | 4.08 | 4.06 | – | – | – | – | – | – | – | – | – |
| CN(CC(=O)N(Cc1ccc(C2CCCCC2)cc1)c1ccc(C(=O)O)c(O)c1)S(=O)(=O)c1c(F)c(F)c(Cl)c(F)c1F | 4.45 | 4.38 | 4.32 | – | – | – | – | – | – | – | – | – |
| O=C([C@H]1CCN1S(=O)(=O)c1c(F)c(F)c(F)c(F)c1F)N(Cc1ccc(C2CCCCC2)cn1)c1ccc2c(=O)[nH]ncc2c1 | < 3.22 | < 3.22 | < 3.22 | 5.82 | inactive | 5.26 | Active | Active | 5.32 | 5.06 | Active | 6.42 |
| CC(C)C[C@H](NC(=O)[C@H](Cc1ccc(OP(=O)(O)O)cc1)NC(=O)CN)C(=O)N1CCC[C@H]1C(=O)N[C@@H](CCC(N)=O)C(=O)N[C@H](C(=O)N[C@H](C(=O)O)C(C)C)[C@@H](C)O (H-G[pY]LPQTV-OH) | 6.72 | 6.66 | 6.54 | – | – | – | – | – | – | – | – | – |
| O=C(O)c1ccc(N(Cc2cnc(C3CCCCC3)cn2)C(=O)[C@H]2CCN2S(=O)(=O)c2c(F)c(F)c(Cl)c(F)c2F)cc1O | 3.74 | 3.73 | 3.72 | – | – | – | – | – | – | – | – | – |
